Measured values as given in ChEMBL document CHEMBL1127442, “Triazolinone biphenylsulfonamide derivatives as orally active angiotensin II antagonists with potent AT1 receptor affinity and enhanced AT2 affinity” (J Med Chem, 1994).
Where “and” joins values, the source holds several entries; their conditions need not be identical. Identical values can stand only once. Calls of active or inactive are those of the source. The rule behind the calls is not given here.

Columns and labels:
Rattus norvegicus [1] = assay: (§1) Time from onset of action until significant (i.e., >=30%) inhibition of pressor response is no longer observed, at 0.3 (mg/kg) peroral dose; assay type: functional
In short: (§2)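 Conscious catheterized male Sprague-Dawley rats received compound iv or po as the water-soluble potassium salt, or in PEG 400 orally. AII (0.1 μg/kg iv) boluses were repeated at intervals while the compound was active.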

[2] = Inhibition of AII pressor response by the compound in conscious, normotensive rhesus monkeys, at 0.3 (mg/kg) intravenous dose
Monkey [3] = assay: (§3) Time from onset of action until significant (i.e., >=30%) inhibition of pressor response is no longer observed, at 1 (mg/kg) intravenous dose; assay type: functional, Cercopithecidae
Rattus norvegicus [4] = assay: Time from onset of action until significant (i.e., >=30%) inhibition of pressor response is no longer observed, at 3 (mg/kg) intravenous dose; assay type: functional; in short: as §2
Rattus norvegicus [5] = assay: Inhibition of AII pressor response by the compound in conscious, normotensive rats, at 0.3 (mg/kg) peroral dose; assay type: functional
In short: (§4)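 Male Sprague-Dawley rats (300-400 g) were conscious and catheterized for iv dosing and arterial pressure. Compound was given iv or po as the potassium salt in water, with PEG 400 for some oral doses. […] Peak inhibition is the mean of ≥2 rats.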

[6] = Inhibition of AII pressor response by the compound in conscious, normotensive rhesus monkeys, at 1 (mg/kg) intravenous dose
[7] = target: T1, Type-2 angiotensin II receptor (Rattus norvegicus, UniProt P35351); assay: In vitro inhibitory activity against angiotensin II rat midbrain AT2 receptor using radioligand [125I]-Sar Ile-AII
T1 sequence (P35351 whole entry): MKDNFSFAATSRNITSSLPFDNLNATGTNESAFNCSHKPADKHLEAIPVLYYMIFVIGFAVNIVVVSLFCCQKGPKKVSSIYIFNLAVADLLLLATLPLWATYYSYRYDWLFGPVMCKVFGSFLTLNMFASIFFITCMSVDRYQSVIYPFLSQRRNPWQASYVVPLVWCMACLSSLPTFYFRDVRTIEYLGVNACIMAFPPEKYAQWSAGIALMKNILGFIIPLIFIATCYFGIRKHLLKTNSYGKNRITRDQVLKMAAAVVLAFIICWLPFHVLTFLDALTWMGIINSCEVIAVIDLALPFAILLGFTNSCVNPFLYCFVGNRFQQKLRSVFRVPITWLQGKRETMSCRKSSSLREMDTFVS
In short: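 Dithiothreitol ([…]) was added to the assay mixture to abolish residual AT1 binding. Tubes were run in duplicate, and IC50 came from nonlinear regression of displacement curves.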

Rattus norvegicus [8] = assay: Inhibition of AII pressor response by the compound in conscious, normotensive rats, at 0.3 (mg/kg) intravenous dose; assay type: functional; in short: as §4
Rattus norvegicus [9] = assay: Inhibition of AII pressor response by the compound in conscious, normotensive rats, at 3 (mg/kg) intravenous dose; assay type: functional; in short: as §4
[10] = target: T2, Type-1 angiotensin II receptor (Oryctolagus cuniculus, UniProt P34976); assay: In vitro inhibitory activity against angiotensin II rabbit aorta AT1 receptor using radioligand [125I]-Sar Ile-AII; assay type: tissue-based
T2 sequence (P34976 whole entry): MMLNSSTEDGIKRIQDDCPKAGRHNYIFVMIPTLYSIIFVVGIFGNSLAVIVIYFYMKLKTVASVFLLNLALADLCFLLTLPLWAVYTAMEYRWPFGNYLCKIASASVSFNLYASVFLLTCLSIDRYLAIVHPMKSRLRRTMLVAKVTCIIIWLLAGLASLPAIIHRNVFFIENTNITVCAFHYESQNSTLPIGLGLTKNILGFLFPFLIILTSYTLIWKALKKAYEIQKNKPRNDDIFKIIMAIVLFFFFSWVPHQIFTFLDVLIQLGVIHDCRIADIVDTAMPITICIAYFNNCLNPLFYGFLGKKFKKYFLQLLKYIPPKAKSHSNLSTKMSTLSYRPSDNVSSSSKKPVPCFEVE

Monkey [11] = assay: as §1; assay type: functional, Cercopithecidae; conditions: in the assay text read “intravenous” for “peroral”
Monkey [12] = assay: Time from onset of action until significant (i.e., >=30%) inhibition of pressor response is no longer observed, at 10 (mg/kg) peroral dose
Rattus norvegicus [13] = assay: Time from onset of action until significant (i.e., >=30%) inhibition of pressor response is no longer observed, at 0.3 (mg/kg) peroral dose; NA= Not active; assay type: functional, organism-based; in short: as §2
Rattus norvegicus [14] = assay: Time from onset of action until significant (i.e., >=30%) inhibition of pressor response is no longer observed, at 1 (mg/kg) peroral dose; assay type: functional; in short: as §2
Rattus norvegicus [15] = assay: as §3; assay type: functional
Monkey [16] = assay: Inhibition of AII pressor response by the compound in conscious, normotensive monkey, at 3 (mg/kg) peroral dose; assay type: functional, Cercopithecidae
In short: (§5)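 Rhesus monkeys were conscious, given furosemide (5 mg/kg iv) the prior evening, and fasted 18 h with water available. They sat chaired with minimal restraint. AII and iv compound went through saphenous or brachial vein catheters, and oral compound by nasogastric tube. Peak % inhibition of the AII pressor response was measured otherwise as in the rat protocol.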

Monkey [17] = assay: (§6) Time from onset of action until significant (i.e., >=30%) inhibition of pressor response is no longer observed, at 3 (mg/kg) peroral dose; assay type: functional, Cercopithecidae
Rattus norvegicus [18] = assay: Inhibition of AII pressor response by the compound in conscious, normotensive rats, at 1 (mg/kg) peroral dose; assay type: functional; in short: as §4
Rattus norvegicus [19] = assay: Inhibition of AII pressor response by the compound in conscious, normotensive rats, at 1 (mg/kg) intravenous dose; assay type: functional; in short: as §4
Rattus norvegicus [20] = assay: Inhibition of AII pressor response by the compound in conscious, normotensive rats, at 3 (mg/kg) peroral dose; assay type: functional; in short: as §4
Rattus norvegicus [21] = assay: as §6; assay type: functional
Rattus norvegicus [22] = assay: Time from onset of action until significant (i.e., >=30%) inhibition of pressor response is no longer observed, at 0.1 (mg/kg) intravenous dose; assay type: functional; in short: as §2
Rattus norvegicus [23] = assay: Inhibition of AII pressor response by the compound in conscious, normotensive rats, at 0.1 (mg/kg) peroral dose; assay type: functional; in short: as §4
Rattus norvegicus [24] = assay: Inhibition of AII pressor response by the compound in conscious, normotensive rats, at 0.1 (mg/kg) intravenous dose; assay type: functional; in short: as §4
Rattus norvegicus [25] = assay: Time from onset of action until significant (i.e., >=30%) inhibition of pressor response is no longer observed, at 0.1 (mg/kg) peroral dose; assay type: functional; in short: as §2
Monkey [26] = conditions: Cercopithecidae
Monkey [27] = assay: Inhibition of AII pressor response by the compound in conscious, normotensive monkey, at 0.3 (mg/kg) intravenous dose; assay type: functional, Cercopithecidae; in short: as §5
Monkey [28] = assay: Inhibition of AII pressor response by the compound in conscious, normotensive monkey, at 3 (mg/kg) peroral dose; NA= Not active; assay type: functional, organism-based; conditions: Cercopithecidae; in short: as §5
Monkey [29] = assay: Inhibition of AII pressor response by the compound in conscious, normotensive monkey, at 10 (mg/kg) peroral dose; assay type: functional, Cercopithecidae; in short: as §5
Monkey [30] = assay: Time from onset of action until significant (i.e., >=30%) inhibition of pressor response is no longer observed, at 10 (mg/kg) peroral dose; assay type: functional, Cercopithecidae
In short: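 Conscious rhesus monkeys were pretreated with furosemide (5 mg/kg iv) and fasted 18 h. Compound was given orally by nasogastric tube, and AII challenges were given iv via a venous catheter, otherwise as in rats.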

| SMILES | IC50 [7] | IC50 [10] | Duration (Rattus norvegicus [1]) | Inhibition (Rattus norvegicus [8]) | Duration (Monkey [11]) | Duration (Rattus norvegicus [14]) | Duration (Rattus norvegicus [15]) | Inhibition (Rattus norvegicus [18]) | Inhibition (Rattus norvegicus [19]) | Inhibition (Rattus norvegicus [5]) | further results |
| --- | --- | --- | --- | --- | --- | --- | --- | --- | --- | --- | --- |
| CCCCc1nn(-c2ccccc2C(F)(F)F)c(=O)n1Cc1ccc(-c2ccccc2S(=O)(=O)NC(=O)c2ccccc2)cc1.ClCCl | 300 nM | 0.43 nM | <0.5 h | 31% | 5 h |  |  |  |  |  | Inhibition [2]: 80%; Duration (Monkey [3]): >6 h; Duration (Rattus norvegicus [4]): >6 h; inhibition (Rattus norvegicus [5]): inactive; Inhibition [6]: 88%; Inhibition (Rattus norvegicus [9]): 87%; Duration (Monkey [12]): >4 h; Duration (Rattus norvegicus [13]): inactive |
| CCCCc1nn(-c2ccccc2C(F)(F)F)c(=O)n1Cc1ccc(-c2ccccc2S(=O)(=O)NC(=O)C2CC2(F)F)cc1 (stereo unspecified) | 86 nM | 0.64 nM | >4 h |  |  |  | >5 h |  | 80% | 59% |  |
| CCCCc1nn(-c2ccccc2C(F)(F)F)c(=O)n1Cc1ccc(-c2ccccc2S(=O)(=O)NC(=O)OCC(C)C)cc1 | 170 nM | 0.42 nM | >5 h and >3.5 h | 65% |  | >5 h | >6 h | 63% | 72% | 61% |  |
| CCCCc1nc(Cl)c(CO)n1Cc1ccc(-c2ccccc2-c2nnn[nH]2)cc1 [LOSARTAN] |  |  | 5.5 h | 52% | 0.1 h |  |  | 58% | 78% |  | Duration (Monkey [26]): inactive; Inhibition (Monkey [27]): 49%; inhibition (Monkey [28]): inactive; Duration (Rattus norvegicus [4]): >6 h; Inhibition (Monkey [29]): 50%; Duration (Monkey [30]): 2.1 h |

Further compounds by falling IC50 [7], results first:

| IC50 [7] | IC50 [10] | SMILES | Duration (Rattus norvegicus [1]) | Inhibition (Rattus norvegicus [8]) | Duration (Monkey [11]) | Duration (Rattus norvegicus [14]) | Duration (Rattus norvegicus [15]) | Inhibition (Rattus norvegicus [18]) | Inhibition (Rattus norvegicus [19]) | Inhibition (Rattus norvegicus [5]) | further results |
| --- | --- | --- | --- | --- | --- | --- | --- | --- | --- | --- | --- |
| 910 nM | 0.36 nM | O=C(NS(=O)(=O)c1ccccc1-c1ccc(Cn2c(CCCC(F)(F)F)nn(-c3ccccc3C(F)(F)F)c2=O)cc1)c1ccccc1Cl |  |  |  |  | 2.4 h |  | 67% |  | Inhibition (Rattus norvegicus [20]): 76%; Duration (Rattus norvegicus [21]): >24 h |
| 220 nM | 0.36 nM | CCCCc1nn(-c2ccccc2C(F)(F)F)c(=O)n1Cc1ccc(-c2ccccc2S(=O)(=O)NC(=O)C2CC2(C)C)cc1 (stereo unspecified) | >5.5 h | 84% | 3.5 h | >6 h |  | 76% |  |  |  |
| 120 nM | 0.26 nM | CCCCc1nn(-c2ccccc2C(F)(F)F)c(=O)n1Cc1ccc(-c2ccccc2S(=O)(=O)NC(=O)c2ccco2)cc1 |  |  |  | 3.7 h | >6 h | 70% | 85% |  | Inhibition (Monkey [16]): 54%; Duration (Monkey [17]): 4 h |
| 46 nM | 1.1 nM | CCCCc1nn(-c2ccccc2C(F)(F)F)c(=O)n1Cc1ccc(-c2ccccc2S(=O)(=O)NC(=O)CC(C)(C)C)cc1 | >5.5 h | 69% |  |  |  |  |  |  |  |
| 30 nM | 0.27 nM | CCCCc1nn(-c2ccccc2C(F)(F)F)c(=O)n1Cc1ccc(-c2ccccc2S(=O)(=O)NC(=O)c2sccc2Cl)cc1 | >5 h |  |  |  | >6 h |  | 90% | 64% |  |
| 17 nM | 0.45 nM | CCCCc1nn(-c2ccccc2C(F)(F)F)c(=O)n1Cc1ccc(-c2ccccc2S(=O)(=O)NC(=O)OC(C)(C)C)cc1 | >4.5 h and >3.5 h | 78% |  | >6 h | >6 h |  |  | 81% | Duration (Rattus norvegicus [22]): >4.5 h; Inhibition (Rattus norvegicus [23]): 77%; Inhibition (Rattus norvegicus [24]): 76%; Duration (Rattus norvegicus [25]): >3 h |
